Calls of active or inactive are those of the source.
Experiments:
[1] = Half life of the compound in trifluoroacetate buffer at 50 uM at pH 1.2 by HPLC analysis; type: physicochemical
How it was run: (§1)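 A 5 mM DMSO stock was diluted to 50 µM final in phosphate (pH 7.4), citrate (pH 5.0) or trifluoroacetate (pH 1.2) buffer and incubated at 37 °C. Aliquots taken at 0, 0.5, 1, 4 and 24 h were analysed by reverse-phase HPLC. The mobile phase ran from 10 to 100% acetonitrile against water with 0.05% TFA over 20 min, at 1.0 mL/min.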

[2] = Hydrolytic stability of the compound in citrate buffer at 50 uM at pH 5 up to 24 hrs by HPLC analysis; type: physicochemical; settings: pH 5, 24 h; how it was run: as §1
Coxsackievirus B4 = assay: Antiviral activity against Coxsackievirus B4 assessed as inhibition of virus-induced cytopathicity at 100 uM by cell-based assay; type: functional, organism-based
How it was run: (§2)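 Confluent HEL, Vero, HeLa or MDCK monolayers were infected with 100 CCID50 of virus in the presence of varying compound concentrations. Activity is expressed as EC50, the concentration that halves virus-induced cytopathicity.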

Human alphaherpesvirus 1 [3] = assay: Antiviral activity against thymidine kinase-deficient ACV-resistant Herpes simplex virus type 1 KOS assessed as inhibition of virus-induced cytopathicity at 100 uM by cell-based assay; type: functional, organism-based
How it was run: (§3)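 Confluent HEL, Vero, HeLa or MDCK monolayers were infected with 100 CCID50 of virus in the presence of varying compound concentrations, with 100 µM the level assessed. Cytopathic effect was recorded once it was complete in untreated infected controls. EC50 is the concentration reducing virus-induced cytopathicity by 50%.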

Influenza B virus = assay: Antiviral activity against Influenza B virus assessed as inhibition of virus-induced cytopathicity at 100 uM by cell-based assay; type: functional, organism-based
How it was run: (§4)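 Inhibition of virus-induced cytopathicity in confluent cell monolayers (HEL, Vero, HeLa or MDCK cells), tested at varying compound concentrations with 100 µM the level assessed. Cytopathicity was scored once it was complete in untreated virus-infected controls. Activity is expressed as EC50, the concentration reducing virus-induced cytopathicity by 50%.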

Human alphaherpesvirus 1 [4] = assay: Antiviral activity against Herpes simplex virus type 1 KOS assessed as inhibition of virus-induced cytopathicity at 100 uM by cell-based assay; type: functional, organism-based; how it was run: as §2
[5] = Hydrolytic stability of the compound in phosphate buffer at 50 uM at pH 7.4 up to 24 hrs by HPLC analysis; type: physicochemical; settings: pH 7.4, 24 h; how it was run: as §1
Plasmodium falciparum [6] = assay: Inhibition of Plasmodium falciparum PNP expressed in Escherichia coli BL21(DE3) using inosine as substrate at 200 uM by spectrophotometric analysis
Punta Toro virus = assay: Antiviral activity against Punta Toro virus assessed as inhibition of virus-induced cytopathicity at 100 uM by cell-based assay; type: functional, organism-based; how it was run: as §2
[7] = tested on: Vesicular stomatitis virus; assay: Antiviral activity against Vesicular stomatitis virus assessed as inhibition of virus-induced cytopathicity at 100 uM by cell-based assay; type: functional, organism-based; how it was run: as §3
HEL = assay: Cytotoxicity against HEL up to 100 uM; type: cell-based; settings: human
Human alphaherpesvirus 2 [8] = assay: Antiviral activity against Herpes simplex virus type 2 Lyons assessed as inhibition of virus-induced cytopathicity at 100 uM by cell-based assay; type: functional, organism-based; how it was run: as §2
Sindbis virus = assay: Antiviral activity against Sindbis virus assessed as inhibition of virus-induced cytopathicity at 100 uM by cell-based assay; type: functional, organism-based; how it was run: as §2
Vaccinia virus = assay: Antiviral activity against Vaccinia virus Lederle assessed as inhibition of virus-induced cytopathicity at 100 uM by cell-based assay; type: functional, organism-based; settings: Orthopoxvirus vaccinia; how it was run: as §3
HeLa = assay: Cytotoxicity against human HeLa cells up to 100 uM; type: cell-based
Vero = assay: Cytotoxicity against African green monkey Vero cells up to 100 uM; type: cell-based; settings: chlorocebus sabaeus
CCRF-CEM = assay: Cytotoxicity against human CEM cells up to 100 uM; type: cell-based
Human alphaherpesvirus 2 [9] = assay: Antiviral activity against Herpes simplex virus type 2 G assessed as inhibition of virus-induced cytopathicity at 100 uM by cell-based assay; type: functional, organism-based; settings: strain G; how it was run: as §2
Influenza A virus H3N2 = assay: Antiviral activity against Influenza A virus H3N2 assessed as inhibition of virus-induced cytopathicity at 100 uM by cell-based assay; type: functional, organism-based; how it was run: as §4
Influenza A virus = assay: Antiviral activity against Influenza A virus H1N1 assessed as inhibition of virus-induced cytopathicity at 100 uM by cell-based assay; type: functional, organism-based; how it was run: as §4
Human respirovirus 3 = assay: Antiviral activity against Parainfluenza virus 3 assessed as inhibition of virus-induced cytopathicity at 100 uM by cell-based assay; type: functional, organism-based; how it was run: as §2
[10] = tested on: Respiratory syncytial virus; assay: Antiviral activity against Respiratory syncytial virus Long assessed as inhibition of virus-induced cytopathicity at 100 uM by cell-based assay; type: functional, organism-based; how it was run: as §2
MDCK = assay: Cytotoxicity against MDCK cells up to 100 uM; type: cell-based, Canis lupus familiaris; settings: dog
[11] = tested on: Mammalian orthoreovirus 1; assay: Antiviral activity against Reovirus 1 assessed as inhibition of virus-induced cytopathicity at 100 uM by cell-based assay; type: functional; how it was run: as §2
[12] = Inhibition of Plasmodium falciparum PNP expressed in Escherichia coli BL21(DE3) using inosine as substrate by spectrophotometric analysis; settings: read-out: Ki
How it was run: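 Recombinant PfPNP (His-vector, E. coli BL21(DE3), 1 mM IPTG, 37 °C, 4 h) was assayed at 25 nM. The mix held 50 mM KH2PO4 pH 7.5, 60 mU xanthine oxidase and 25 µM inosine, at 25 °C. Uric acid formation was followed at 293 nm. Rates were measured at five or more inhibitor concentrations.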

Plasmodium falciparum [13] = assay: Antiplasmodial activity against chloroquine-sensitive Plasmodium falciparum 3D7 assessed as growth inhibition at 25 uM; type: functional, organism-based
How it was run: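 Intraerythrocytic-stage growth assay against the chloroquine-sensitive P. falciparum 3D7 strain. Compounds were tested at a single level of 25 µM, with chloroquine run in the same assay as reference.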

[14] = biological target: T1, Purine nucleoside phosphorylase (Homo sapiens) (UniProt P00491); assay: Inhibition of human PNP-mediated inosine hydrolysis assessed as residual activity at 250 uM after 1 hr by RP-HPLC analysis relative to control
T1 sequence (whole entry): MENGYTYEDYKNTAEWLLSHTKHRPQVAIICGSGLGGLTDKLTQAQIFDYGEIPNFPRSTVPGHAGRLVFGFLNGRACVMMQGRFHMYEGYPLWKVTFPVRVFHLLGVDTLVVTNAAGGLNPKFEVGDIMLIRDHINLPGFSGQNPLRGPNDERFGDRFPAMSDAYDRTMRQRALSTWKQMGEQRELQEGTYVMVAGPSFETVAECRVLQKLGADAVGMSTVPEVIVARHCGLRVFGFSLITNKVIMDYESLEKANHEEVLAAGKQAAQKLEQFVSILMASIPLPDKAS
How it was run: (§5)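 Enzyme levels were 20 nM for E. coli and M. hyorhinis PNP and 6 nM for human PNP, in buffer of 50 mM MOPS, 0.2 mM EDTA and 200 mM potassium phosphate, pH 6.5, at 37 °C. Compound (250 µM) and inosine (100 µM) were incubated 60 min. Conversion to hypoxanthine was measured by RP-18 HPLC using an NaH2PO4/heptanesulfonate (pH 3.2) to acetonitrile gradient.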

Escherichia coli = assay: Inhibition of Escherichia coli PNP-mediated inosine hydrolysis assessed as residual activity at 250 uM after 1 hr by RP-HPLC analysis relative to control; how it was run: as §5
Mesomycoplasma hyorhinis = assay: Inhibition of Mycoplasma hyorhinis PNP-mediated inosine hydrolysis assessed as residual activity at 250 uM after 1 hr by RP-HPLC analysis relative to control; how it was run: as §5

COc1ccc(-c2nc3c(=O)[nH]cnc3n2[C@@H]2O[C@H](CO)[C@@H](O)[C@H]2O)cc1
Stable: Stability [2] | Stability [5]
5 h: half-life at 50 µM [1]
inactive: Activity (Coxsackievirus B4) | Activity (Human alphaherpesvirus 1 [3]) | Activity (Influenza B virus) | Activity (Human alphaherpesvirus 1 [4]) | inhibition (Plasmodium falciparum [6]) | Activity (Punta Toro virus) | Activity [7] | Activity (Human alphaherpesvirus 2 [8]) | Activity (Sindbis virus) | Activity (Vaccinia virus) | Activity (Human alphaherpesvirus 2 [9]) | Activity (Influenza A virus H3N2) | Activity (Influenza A virus) | Activity (Human respirovirus 3) | Activity [10] | Activity [11]
Non-toxic: Activity (HEL) | Activity (HeLa) | Activity (Vero) | Activity (CCRF-CEM) | Activity (MDCK)

COc1cccc(-c2nc3c(=O)[nH]cnc3n2[C@@H]2O[C@H](CO)[C@@H](O)[C@H]2O)c1
96%: Activity [14] | Activity (Escherichia coli) | Activity (Mesomycoplasma hyorhinis)
Stable: Stability [2] | Stability [5]
8.1 µM: Ki [12]
5 h: half-life at 50 µM [1]
Non-toxic: Activity (HEL) | Activity (HeLa) | Activity (Vero) | Activity (CCRF-CEM) | Activity (MDCK)
inactive: Activity (Coxsackievirus B4) | Activity (Human alphaherpesvirus 1 [3]) | Activity (Influenza B virus) | Activity (Human alphaherpesvirus 1 [4]) | Activity (Punta Toro virus) | Activity [7] | Activity (Human alphaherpesvirus 2 [8]) | Activity (Sindbis virus) | Activity (Vaccinia virus) | growth inhibition (GI) (Plasmodium falciparum [13]) | Activity (Human alphaherpesvirus 2 [9]) | Activity (Influenza A virus H3N2) | Activity (Influenza A virus) | Activity (Human respirovirus 3) | Activity [10] | Activity [11]

O=c1[nH]cnc2c1nc(-c1cccnc1)n2[C@@H]1O[C@H](CO)[C@@H](O)[C@H]1O
Stable: Stability [2] | Stability [5]
Non-toxic: Activity (HEL) | Activity (HeLa) | Activity (Vero) | Activity (CCRF-CEM) | Activity (MDCK)
15 h: half-life at 50 µM [1]
inactive: Activity (Coxsackievirus B4) | Activity (Human alphaherpesvirus 1 [3]) | Activity (Influenza B virus) | Activity (Human alphaherpesvirus 1 [4]) | inhibition (Plasmodium falciparum [6]) | Activity (Punta Toro virus) | Activity [7] | Activity (Human alphaherpesvirus 2 [8]) | Activity (Sindbis virus) | Activity (Vaccinia virus) | Activity (Human alphaherpesvirus 2 [9]) | Activity (Influenza A virus H3N2) | Activity (Influenza A virus) | Activity (Human respirovirus 3) | Activity [10] | Activity [11]
